Assay results: PubChem BioAssay AID602190 (Broad Institute, 2012)
Records with an inconclusive call do not appear. The source made the active and inactive calls.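 The calls were made as follows: active = compound whose fitted half-maximal concentration, in every repeat run, is at most twice the top dose tested; inconclusive = repeat runs disagree, or a flat or poor curve fit; inactive = every repeat run called inactive.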

Key:
[1] = test system: C. albicans CaCi-2 growth, Alamar Blue fluorescence, 48 h; test: C. albicans isolate growth inhibitors, no fluconazole added – CaCi-2 strain, plate reader, dry powder, dose response (AID 602190)
Method in brief: (§1)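 Material – Candida albicans strain CaCi-2, a fluconazole-resistant clinical isolate · Quantity – inoculum OD600 0.00015 · Dosing – test compounds in a dose-response series · Incubation – 48 h static exposure at 37 °C, 2 h Alamar Blue · Technique – Alamar Blue fluorescence · Measure – growth inhibition from lowered fluorescence · Control set – amphotericin 10 µM positive control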

[2] = as above; settings: C. albicans CaCi-2 growth, Alamar Blue fluorescence, 48 h; at 26 µM (top of the series)
Method in brief: as §1

Compound | AC50 [1] [µM] | activity change, negative = inhibition [2]
C/C(=N\NC(=O)c1cc2ccccc2cc1O)c1ccccn1 | 6.11 | –
NC(=O)c1cccc(C(=O)Nc2nc(-c3ccc4c(c3)CCCC4)cs2)c1 | – | 4.94% (inactive)
O=C(Oc1c(Cl)cc(Cl)c2cccnc12)c1ccco1 | 0.708 | –
Cc1cc(C)n(-c2nc3ccccc3c(=O)n2OCC#N)n1 | 6.87 | –
O=C(NNC(=S)Nc1ccc(Cl)c(Cl)c1)c1ccccn1 | 13 | –
CCOC(=O)N1C(=O)C2(CCCCC2)N(c2ccc(C)cc2)C1=S | 4.29 | –
O=C(Nc1nc(-c2ccccn2)cs1)c1ccccc1 | – | 6.07% (inactive)
CN1CCN(C(c2ccc(C(F)(F)F)cc2)c2ccc3cccnc3c2O)CC1 (stereo unspecified) | 4.75 | –
Oc1c(CN2CCN(c3ccccc3)CC2)cc(Cl)c2cccnc12 | 2.72 | –
O=C(Nc1nc(-c2ccccn2)cs1)c1ccc(Br)s1 | 5.53 | –
Oc1c(C(c2ccccc2Cl)N2CCCCC2)ccc2cccnc12 (stereo unspecified) | 8.88 | –
Cc1ccc(-c2nc3c(Cl)cc(Cl)cc3c(=O)n2O)cc1 | – | -45% (inactive)
O=C(Nc1nc(-c2ccccn2)cs1)c1ccc(Cl)s1 | 6.89 | –
Oc1c(C(c2ccc(Cl)cc2)N2CCCC2)ccc2cccnc12 (stereo unspecified) | 5.03 | –
O=C(Nc1nnc(-c2ccc3c(c2)CCCC3)o1)c1ccc(Cl)cc1Cl | 17.9 | –
O=C(Nc1nnc(-c2ccc3c(c2)CCCC3)o1)c1ccccc1 | 17.6 | –
Oc1c(CN2CCc3ccccc3C2)cc(Cl)c2cccnc12 | 1.57 | –
O=C(Nc1nc(-c2ccccc2)cs1)c1ccc(Br)s1 | – | -11.8% (inactive)
C=CCNC(=S)N/N=C(\C)c1ccccn1 | – | -68% (inactive)
O=C(Nc1nc(-c2ccc3c(c2)CCCC3)cs1)c1ccccc1 | – | -18.1% (inactive)
Cc1ccc(C(=O)Nc2nnc(-c3ccccc3)o2)cc1C | – | -9.38% (inactive)
